# Source: article PMC8144669 (The Journal of Biological Chemistry, 2021)
# Key:
# Format in all cases: biochemical
# [1] = target: T1, M3RA (MLL3SET-RBBP5AS-ABM-ASH2LSPRY) (Homo sapiens, UniProt Q8NEZ4); assay: Continuous enzyme-coupled methylation assay, M3RA
# [2] = target: T2, M4RA (MLL4SET-RBBP5AS-ABM-ASH2LSPRY) (Homo sapiens, UniProt O14686); assay: Continuous enzyme-coupled methylation assay, M4RA
# [3] = target: T1, M3RA (MLL3SET-RBBP5AS-ABM-ASH2LSPRY); assay: Mass-spectrometry-based
# Method in brief: (§1)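 Enzyme (E. coli-expressed SET–RBBP5–ASH2L ternary complex) was preincubated 15 min with 0, 50 or 100 μM AdoHcy. […] Samples taken every 30 s were quenched with TFA (0.5% final) and chilled to 4 °C. Monomethylated peptide was measured by MALDI-TOF in a CHCA matrix. Data were analysed by Lineweaver–Burk plots and nonlinear fits to competitive, noncompetitive and uncompetitive models, choosing the best coefficient of determination and lowest error.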
# [4] = target: T2, M4RA (MLL4SET-RBBP5AS-ABM-ASH2LSPRY); assay: Mass-spectrometry-based
# Method in brief: as §1
# [5] = substrate: C[S+](CC[C@H](N)C(=O)[O-])C[C@H]1O[C@@H](n2cnc3c(N)ncnc32)[C@H](O)[C@@H]1O; assay: Continuous enzyme-coupled methylation assay, M3RA; details: other: H3P20 fixed at 1600 μM; pH 8.0; 30.0 °C
# [6] = substrate: C[S+](CC[C@H](N)C(=O)[O-])C[C@H]1O[C@@H](n2cnc3c(N)ncnc32)[C@H](O)[C@@H]1O; assay: Continuous enzyme-coupled methylation assay, M4RA; details: other: H3P20 fixed at 1600 μM; pH 8.0; 30.0 °C
# [7] = Ki, varied AdoMet, global fit to Competitive model (Model Fit: Competitive)
# [8] = varied substrate AdoMet, H3P20 constant 400 μM
# [9] = varied substrate H3P20, AdoMet constant 200 μM
# T1 sequence (Q15291 330-360 partner limits assumed, one chain of several): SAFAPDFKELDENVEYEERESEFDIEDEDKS
# T1 sequence (Q9UBL3 380-599 partner limits assumed, one chain of several): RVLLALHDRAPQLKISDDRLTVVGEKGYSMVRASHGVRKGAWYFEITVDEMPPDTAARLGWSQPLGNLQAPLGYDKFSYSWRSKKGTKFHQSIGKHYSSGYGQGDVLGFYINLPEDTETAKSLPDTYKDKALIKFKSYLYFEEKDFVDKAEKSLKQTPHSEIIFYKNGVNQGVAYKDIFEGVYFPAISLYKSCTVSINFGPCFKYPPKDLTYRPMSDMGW
# T2 sequence (Q15291 330-360 partner limits assumed, one chain of several): as the sequence (Q15291 330-360 partner limits assumed, one chain of several) above
# T2 sequence (Q9UBL3 380-599 partner limits assumed, one chain of several): as the sequence (Q9UBL3 380-599 partner limits assumed, one chain of several) above
molecule,measurement,setting,value
"C[S+](CC[C@H](N)C(=O)[O-])C[C@H]1O[C@@H](n2cnc3c(N)ncnc32)[C@H](O)[C@@H]1O (stereo partly shown) [AdoMet, S-adenosylmethionine]",Kd,[1],4.29 ± 0.44 µM
same,KBA,"[1]; from secondary plots, Michaelis constant for formation of EAB from A to EB",27.23 ± 3.05 µM
same,Kd,[2],10.3 ± 0.46 µM
"M3RA: ternary complex of MLL3 SET domain, RBBP5AS-ABM and ASH2LSPRY",kcat,[1]; from secondary plots,0.108 ± 0.00783 s⁻¹
"Nc1ncnc2c1ncn2[C@@H]1O[C@H](CSCC[C@H](N)C(=O)O)[C@@H](O)[C@H]1O [AdoHcy, S-adenosylhomocysteine]",Ki,[3]; [7],4.19 µM
same,Inhibition pattern,[3]; [8],Competitive
same,Inhibition pattern,[3]; [9],Noncompetitive
same,Ki,[4]; [7],11.2 µM
same,Inhibition pattern,[4]; [8],Competitive
same,Inhibition pattern,[4]; [9],Noncompetitive
"M4RA: ternary complex of MLL4 SET domain, RBBP5AS-ABM and ASH2LSPRY",kcat,[2]; from secondary plots,0.108 ± 0.00533 s⁻¹
Nc1ncnc2c1ncn2[C@@H]1O[C@H](C[C@@H](N)CC[C@H](N)C(=O)O)[C@@H](O)[C@H]1O [Sinefungin],Inhibition pattern,[1]; [8],Competitive
same,Inhibition pattern,[1]; [9],Noncompetitive
same,Inhibition pattern,[2]; [8],Competitive
same,Inhibition pattern,[2]; [9],Noncompetitive
M3RA (MLL3SET-RBBP5AS-ABM-ASH2LSPRY) (Homo sapiens) (protein) SNVYLARSRIQGLGLYAARDIEKHTMVIEYIGTIIRNEVANRKEKLYESQNRGVYMFRMDNDHVIDATLTGGPARYINHSCAPNCVAEVVTFERGHKIIISSSRRIQKGEELCYDYK,Km,[5],20.0 ± 1.5 µM
same,kcat,[5],0.0833 ± 0.0017 s⁻¹
M4RA (MLL4SET-RBBP5AS-ABM-ASH2LSPRY) (Homo sapiens) (protein) NNVYLARSRIQGLGLYAAKDLEKHTMVIEYIGTIIRNEVANRREKIYEEQNRGIYMFRINNEHVIDATLTGGPARYINHSCAPNCVAEVVTFDKEDKIIIISSRRIPKGEELTYDYQ,Km,[6],6.9 ± 0.4 µM
same,kcat,[6],0.08 ± 0.0017 s⁻¹
